Hits are enriched below; roughly 8.2% of the tested compounds scored in any of these assays.
M1 antag: antagonists of rat M1 muscarinic receptor. 64,000 tested, 3.4% active. CHO-M1 cells, Fluo-4 calcium, ACh EC80 antagonist mode; hits give low values. B-score at 10 µM;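 active = calcium fluorescence response, raw or row-and-column corrected B-score, differing from the plate sample mean either way at a set confidence level, mostly lower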
Target sequence (P08482 whole entry, looked up): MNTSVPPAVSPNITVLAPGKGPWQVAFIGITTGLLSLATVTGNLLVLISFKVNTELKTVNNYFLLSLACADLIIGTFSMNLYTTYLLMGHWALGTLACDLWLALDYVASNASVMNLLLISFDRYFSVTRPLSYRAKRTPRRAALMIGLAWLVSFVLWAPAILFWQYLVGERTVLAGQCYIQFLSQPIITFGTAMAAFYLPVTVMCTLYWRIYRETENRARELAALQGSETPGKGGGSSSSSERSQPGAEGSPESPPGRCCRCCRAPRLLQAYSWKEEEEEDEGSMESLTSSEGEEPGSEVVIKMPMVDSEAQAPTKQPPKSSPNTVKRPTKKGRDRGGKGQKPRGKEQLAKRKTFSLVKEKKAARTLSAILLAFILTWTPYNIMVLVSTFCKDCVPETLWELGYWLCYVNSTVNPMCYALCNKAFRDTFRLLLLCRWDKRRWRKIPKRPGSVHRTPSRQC
D1 mod: allosteric modulators of human D1 dopamine receptor. B-score at 10 µM. HEK293 D1, CRE-luciferase, dopamine EC30 potentiation; actives deviate in either direction. 58,000 tested, 5.9% active. P21728;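 active = luminescence count or its row- and column-corrected plate score outside the 99.7% band of the plate's sample wells, on either side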
HePTP inh: inhibitors of human HePTP phosphatase; 110,000 tested, 0.64% active; inhibition, % at 20 µM; recombinant HePTP phosphatase activity, OD absorbance; AID 521; P35236; in the data active = inhibition above about 50%
M1 agonist: agonists of M1 muscarinic receptor; B-score at 10 µM; 64,000 tested, 3% active; AID 626; CHO-M1 cells, Fluo-4 calcium fluorescence, agonist mode; hits give high values;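 active = fluorescence rise, raw or as B-score row- and column-corrected plate score, outside the 99.7% band of its plate's samples, either direction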
RORA act: activators of human nuclear receptor RORA; P35398; CHO-K1 Gal4-RORA LBD luciferase reporter, luminescence; percent increase over mock-subtracted basal signal; activation, % at 10 µM; 65,000 tested, 1.5% active; AID 560;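 active = activation above the mean of all tested compounds plus 3 SD, cut at about 49% in these data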
SF1 activator: SF-1 (human) activation. Q13285. CHO-K1 Gal4-SF-1 LBD luciferase reporter; % increase over DMSO SF-1-specific signal. 65,000 tested, 1.9% active. AID 522. activation, % at 10 µM;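 active = activation above the mean activation of all tested compounds plus 3 SD, cut at about 50% in these data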
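Assay system: CHO-K1 cells co-transfected with Gal4 DBD–human SF-1 LBD, 5xGal4 luciferase reporter / Input: 4,000 cells per well / Incubation: 20 h compound exposure at 37 °C after 1 h cell settling / Detection: SteadyLite luciferase luminescence / Control set: DMSO negative control and −SF1 background wells / Replication: one test per compound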
M1 antag confirm: M1 muscarinic receptor (rat) antagonism, confirmed. shares compounds with M1 antag. 1,700 tested, 43% active. CHO-M1 cells, Fluo-4 calcium, ACh EC80 antagonism; hits give low values. calcium response (max-min fluorescence) at 10 µM;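 active = calcium response below the same-plate mean of wells given acetylcholine alone at its 80%-effect dose, minus 3 SD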
mGluR4 antag: mGluR4 (human) activity, M1 antagonist secondary assay | shares compounds with M1 antag | CHO-mGluR4 calcium flux, Fluo-4 fluorescence, glutamate EC80; hits give low values | fluorescence response (max-min) at 10 µM | 1,700 tested, 0.9% active;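 active = fluorescence response below the plate's average for near-maximal glutamate wells, less 3 SD of those wells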;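 note: raw unnormalized fluorescence span taken in the window right after glutamate addition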
Hits are given with their value; . = inactive; / = no result shown.

SMILES	M1 antag	D1 mod	HePTP inh	M1 agonist	RORA act	SF1 activator	M1 antag confirm	mGluR4 antag
FC(F)(F)c1ccc2c(c1)ncn2C1CCN(Cc2nnnn2C2CCCCC2)CC1	-14	.	.	.	.	.	.	.
CC(C)c1cccc(C(C)C)c1OCCn1ccnc1	-2	.	.	.	.	.	416	.
Oc1ccc(C2NCc3ccccc3-n3cccc32)cc1Cl (stereo not given)	-3.5	.	.	.	.	.	.	.
CN1CCC(N(C)c2ncnc3ccc(Br)cc23)CC1	-0.9	-4.3	.	.	.	.	.	.
NC1CCCCC1N=Cc1c(O)n(Cc2ccc(F)cc2)c(=O)[nH]c1=O (stereo not given)	.	.	.	.	.	.	/	/
COc1ccc(Br)cc1CN1CCN(CCO)CC1	.	.	.	.	.	.	/	/
Nc1ccccc1C(=O)c1ccccc1	.	.	.	.	.	.	/	/
O=C(Cc1ccccc1)OCCN1CCCCC1	-3.5	.	.	.	.	.	507	.
O=c1c2ccccc2nc(-c2ccccc2F)n1-c1ccccc1	/	/	.	/	/	/	/	/
c1cc2n(c1)-c1c(ccc3c1OCO3)CNC2c1ccc2c(c1)OCO2 (stereo not given)	-10	.	.	.	.	.	305	.
CC(=NCCC1=CCCCC1)c1c(O)n(C)c(=O)n(C)c1=O	.	.	.	.	.	.	/	/
CC(C)c1cccc(C(C)C)c1OCCN1CCCCC1	/	/	.	/	/	/	/	/
CCc1nc(N2CCNCC2)c(C#N)c2c1CSC(C)(C)C2	-5.2	/	.	.	.	.	264	.
CCC(=NCCCN(CC)CC)c1c(O)n(C2CCCCC2)c(=O)[nH]c1=O	.	.	.	.	.	.	/	/
CC(=NCCN1CCCCC1)c1c(O)n(Cc2ccccc2)c(=O)[nH]c1=O	-2.4	.	.	.	.	.	.	.
CC1(C)CN=C(NCc2ccccc2Cl)S1	-5.1	/	.	.	.	.	350	.
O=C1c2ccccc2C(=O)N1Cc1nc2ccccc2c(=O)n1-c1ccc(Br)cn1	.	.	.	.	.	.	/	/
NC(=O)C1(N2CCCCC2)CCN(Cc2ccccc2)CC1	.	.	.	.	.	.	/	/
CCOc1ccc(-n2c(CC)nc3ccccc3c2=O)cc1	.	.	.	.	.	.	/	/
COc1ccccc1CC1/C(=N/O)C2CCN1CC2 (stereo not given)	-2.6	.	.	.	.	.	.	.
CCCCCCOc1ccc(CN2CCN(CCO)CC2)cc1	-5.3	.	.	.	.	.	366	.
COc1cc(Br)cc(CN2CCN(C)CC2)c1O	-3.9	.	.	.	.	.	378	.
C1CCC2(C1)NN2CCN1NC12CCCC2 (stereo not given)	/	/	.	/	/	/	/	/
CC(Cc1ccccc1)[n+]1cc(/N=C(\[O-])N(C)C)on1 (stereo not given)	.	.	.	.	.	.	/	/
CCCCOc1ccc(CN2CCN(CCO)CC2)cc1	-4.8	.	.	.	.	.	310	.
SMILES	M1 antag	D1 mod	HePTP inh	M1 agonist	RORA act	SF1 activator	M1 antag confirm	mGluR4 antag
Nc1ccccc1C(=O)OC1CSC1	-6.2	.	.	.	.	.	.	.
COc1ccc(C2NCc3ccc4c(c3-n3cccc32)OCO4)cc1O (stereo not given)	-2.2	.	.	.	50	.	108	.
Cn1c(O)c(C=NCCCN2CCCC2=O)c(=O)n(C)c1=O	.	.	.	.	.	.	/	/
COC(=O)C(O)(c1ccc(N(C)S(=O)(=O)c2ccccc2)cc1)C(F)(F)F (stereo not given)	-11	/	.	.	.	.	.	.
Cc1nc2cc(-c3ccccc3)nn2c(C)c1CCC(=O)N1CCC2(CC1)OCCO2	.	.	.	.	.	.	/	/
CCOP(=O)(OCC)C1(O)C(=O)Nc2ccc(Br)cc21 (stereo not given)	/	/	.	/	/	/	/	/
CC(=NCc1cccnc1)c1c(O)n(-c2ccc(C)cc2)c(=O)[nH]c1=O	.	.	.	.	.	.	/	/

Assay outcomes deposited in PubChem by several laboratories.
